From ChEMBL document CHEMBL1255336, “Single-dose safety and pharmacokinetics of ST-246, a novel orthopoxvirus egress inhibitor” (Antimicrob Agents Chemother, 2008)

Assays:
[1] = Terminal half life in fasting healthy human at 500 mg, po administered as single dose measured after 48 hrs; type: ADME, organism-based; conditions: in vivo
Procedure, shortened: (§1)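 Healthy volunteers, 8 per group on active drug (2 placebo), single fasting oral dose. Venous plasma drawn predose and 0.5–12, 24, 48 h postdose, kept at –70°C, assayed by validated LC-MS/MS with analog internal standard. Noncompartmental analysis on actual times; Tmax observed directly; kel by log-linear regression of ≥3 terminal points; CL = dose/AUC0-∞. Median values.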

[2] = Terminal half life in fasting healthy human at 1000 mg, po administered as single dose measured after 48 hrs; type: ADME, organism-based; conditions: in vivo; procedure, shortened: as §1
[3] = Terminal half life in fasting healthy human at 2000 mg, po administered as single dose measured after 48 hrs; type: ADME, organism-based; conditions: in vivo; procedure, shortened: as §1
[4] = Terminal half life in nonfasting healthy human at 1000 mg, po administered as single dose measured after 72 hrs; type: ADME, organism-based; conditions: in vivo
Procedure, shortened: (§2)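 Healthy volunteers (8 active, 2 placebo) given a single 1,000 mg oral dose in the fed state. Plasma sampled predose, at 0.5–12 h, 24, 48 and 72 h postdose and analysed by validated LC-MS/MS. Noncompartmental analysis on actual sampling times. Tmax observed directly; t1/2 from kel fitted to ≥3 terminal log-linear points. Median values.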

[5] = Tmax in fasting healthy human at 500 mg, po administered as single dose measured after 48 hrs; type: ADME, organism-based; conditions: in vivo; procedure, shortened: as §1
[6] = Tmax in fasting healthy human at 1000 mg, po administered as single dose measured after 48 hrs; type: ADME, organism-based; conditions: in vivo
[7] = Tmax in fasting healthy human at 2000 mg, po administered as single dose measured after 48 hrs; type: ADME, organism-based; conditions: in vivo; procedure, shortened: as §1
[8] = Tmax in nonfasting healthy human at 1000 mg, po administered as single dose measured after 72 hrs; type: ADME, organism-based; conditions: in vivo; procedure, shortened: as §2
[9] = Cmax in fasting healthy human at 500 mg, po administered as single dose measured after 48 hrs; type: ADME, organism-based; design: dose 500 mg, route oral; conditions: in vivo
Procedure, shortened: (§3)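 Randomised placebo-controlled single oral dose in healthy subjects (8 active, 2 placebo per group); groups 1–3 fasting, group 4 nonfasting. Plasma sampled predose to 48 h (groups 1–3) or 72 h (group 4), centrifuged 4°C, stored –70°C. LC-MS/MS with analog internal standard. Noncompartmental analysis on actual times; Cmax observed; AUC by trapezoid rule, extrapolated with kel; CL = dose/AUC0-∞.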

[10] = Cmax in fasting healthy human at 1000 mg, po administered as single dose measured after 48 hrs; type: ADME, organism-based; design: dose 1000 mg, route oral; conditions: in vivo; procedure, shortened: as §3
[11] = Cmax in fasting healthy human at 2000 mg, po administered as single dose measured after 48 hrs; type: ADME, organism-based; design: dose 2000 mg, route oral; conditions: in vivo; procedure, shortened: as §3
[12] = Cmax in nonfasting healthy human at 1000 mg, po administered as single dose measured after 72 hrs; type: ADME, organism-based; design: dose 1000 mg, route oral; conditions: in vivo; procedure, shortened: as §3
[13] = AUClast in fasting healthy human at 500 mg, po administered as single dose measured after 48 hrs; type: ADME, organism-based; design: dose 500 mg, time < 48 hr, route oral; conditions: plasma; procedure, shortened: as §3
[14] = AUClast in fasting healthy human at 1000 mg, po administered as single dose measured after 48 hrs; type: ADME, organism-based; design: dose 1000 mg, time < 48 hr, route oral; conditions: plasma; procedure, shortened: as §3
[15] = AUClast in fasting healthy human at 2000 mg, po administered as single dose measured after 48 hrs; type: ADME, organism-based; design: time < 48 hr, dose 2000 mg, route oral; conditions: plasma; procedure, shortened: as §3
[16] = AUClast in nonfasting healthy human at 1000 mg, po administered as single dose measured after 72 hrs; type: ADME, organism-based; design: time < 72 hr, dose 1000 mg, route oral; conditions: plasma; procedure, shortened: as §3
[17] = AUC(0 to infinity) in fasting healthy human at 500 mg, po administered as single dose measured after 48 hrs; type: ADME, organism-based; design: dose 500 mg, route oral, time infinity; conditions: plasma; procedure, shortened: as §3
[18] = AUC(0 to infinity) in fasting healthy human at 1000 mg, po administered as single dose measured after 48 hrs; type: ADME, organism-based; design: dose 1000 mg, time infinity, route oral; conditions: plasma; procedure, shortened: as §3
[19] = AUC(0 to infinity) in fasting healthy human at 2000 mg, po administered as single dose measured after 48 hrs; type: ADME, organism-based; design: dose 2000 mg, time infinity, route oral; conditions: plasma; procedure, shortened: as §3
[20] = AUC(0 to infinity) in nonfasting healthy human at 1000 mg, po administered as single dose measured after 72 hrs; type: ADME, organism-based; design: dose 1000 mg, time infinity, route oral; conditions: plasma; procedure, shortened: as §3
[21] = Apparent oral clearance in fasting healthy human at 500 mg, po administered as single dose measured after 48 hrs; type: ADME, organism-based; conditions: in vivo; procedure, shortened: as §3
[22] = Apparent oral clearance in fasting healthy human at 1000 mg, po administered as single dose measured after 48 hrs; type: ADME, organism-based; conditions: in vivo; procedure, shortened: as §3
[23] = Apparent oral clearance in fasting healthy human at 2000 mg, po administered as single dose measured after 48 hrs; type: ADME, organism-based; conditions: in vivo; procedure, shortened: as §1
[24] = Apparent oral clearance in nonfasting healthy human at 1000 mg, po administered as single dose measured after 72 hrs; type: ADME, organism-based; conditions: in vivo; procedure, shortened: as §3
[25] = Median half life in fasting healthy human at 500 mg, po administered as single dose measured after 48 hrs; type: ADME, organism-based; conditions: in vivo; procedure, shortened: as §1
Homo sapiens [26] = test: Median half life in fasting healthy human at 1000 mg, po administered as single dose measured after 48 hrs; type: ADME, organism-based; conditions: in vivo
[27] = Median half life in fasting healthy human at 2000 mg, po administered as single dose measured after 48 hrs; type: ADME, organism-based; conditions: in vivo; procedure, shortened: as §1
[28] = Plasma clearance in fasting healthy human at 500 mg, po administered as single dose measured after 48 hrs; type: ADME, organism-based; procedure, shortened: as §3
[29] = Plasma clearance in fasting healthy human at 1000 mg, po administered as single dose measured after 48 hrs; type: ADME, organism-based; procedure, shortened: as §3
[30] = Plasma clearance in fasting healthy human at 2000 mg, po administered as single dose measured after 48 hrs; type: ADME, organism-based; procedure, shortened: as §3
[31] = Apparent Cmax in nonfasting healthy human at 1000 mg, po administered as single dose measured after 72 hrs; type: ADME, organism-based; design: dose 1000 mg, route oral; conditions: in vivo; procedure, shortened: as §3
[32] = Plasma clearance in nonfasting healthy human at 1000 mg, po administered as single dose measured after 72 hrs; type: ADME, organism-based; procedure, shortened: as §3
Homo sapiens [33] = test: Toxicity in fasting healthy human assessed as adverse events at 500 mg, po administered as single dose measured after 48 hrs; type: organism-based; conditions: in vivo
Procedure, shortened: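 Healthy subjects given single oral dose, 8 active and 2 placebo per group. Safety covered adverse events, vital signs, ECG (day 1 and week 4), hematology, chemistries, urinalysis before and after dosing. Follow-up visits at week 1 and week 4. Cohort safety was reviewed before the next dose group.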

Homo sapiens [34] = test: Toxicity in fasting healthy human assessed as feeling abnormal at 500 mg, po administered as single dose measured after 48 hrs; type: organism-based; conditions: in vivo
Procedure, shortened: (§4)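 Randomized, placebo-controlled single oral dose in healthy adults, groups of 10 (8 drug, 2 placebo), dose escalated after safety review. Fasting groups got 500, 1,000 or 2,000 mg; one group got 1,000 mg fed. Treatment-emergent adverse events, vital signs, hematology, chemistries, urinalysis and ECG were recorded through day 1 and follow-up at weeks 1 and 4. Drug relation was judged blinded.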

Homo sapiens [35] = test: Toxicity in fasting healthy human assessed as back pain at 500 mg, po administered as single dose measured after 48 hrs; type: organism-based; conditions: in vivo; procedure, shortened: as §4
Homo sapiens [36] = test: Toxicity in fasting healthy human assessed as headache at 500 mg, po administered as single dose measured after 48 hrs; type: organism-based; conditions: in vivo; procedure, shortened: as §4
Homo sapiens [37] = test: Toxicity in fasting healthy human assessed as adverse events at 1000 mg, po administered as single dose measured after 48 hrs; type: organism-based; conditions: in vivo; procedure, shortened: as §4
Homo sapiens [38] = test: Toxicity in fasting healthy human assessed as neutropenia at 1000 mg, po administered as single dose measured after 48 hrs; type: organism-based; conditions: in vivo; procedure, shortened: as §4
Homo sapiens [39] = test: Toxicity in fasting healthy human assessed as constipation at 1000 mg, po administered as single dose measured after 48 hrs; type: organism-based; conditions: in vivo; procedure, shortened: as §4
Homo sapiens [40] = test: Toxicity in healthy human assessed as adverse events at 1000 mg, po administered as single dose measured after 72 hrs; type: organism-based; conditions: in vivo; procedure, shortened: as §4
Homo sapiens [41] = test: Toxicity in healthy human assessed as headache at 1000 mg, po administered as single dose measured after 72 hrs; type: organism-based; conditions: in vivo; procedure, shortened: as §4

**Q.** For `O=C(NN1C(=O)[C@@H]2[C@@H]3C=C[C@@H]([C@H]4C[C@@H]34)[C@@H]2C1=O)c1ccc(C(F)(F)F)cc1` [TECOVIRIMAT], which half-life [1] is on record?
**A.** Its half-life is 26 h.

**Q.** And the half-life [2]?
**A.** The half-life was 40 h.

**Q.** What about the half-life [3] of the same compound?
**A.** The half-life was 22 h.

**Q.** What about the half-life [4] of the same compound?
**A.** The half-life was 17 h.

**Q.** What about the Tmax [5] of the same compound?
**A.** Its Tmax is 2 h.

**Q.** What about the Tmax [6] of the same compound?
**A.** Its Tmax is 3 h.

**Q.** And the Tmax [7]?
**A.** The Tmax was 3 h.

**Q.** And the Tmax [8]?
**A.** Its Tmax is 5 h.

**Q.** And the Cmax [9]?
**A.** Its Cmax is 934 ng/mL.

**Q.** And the Cmax [10]?
**A.** The Cmax was 1810 ng/mL.

**Q.** And the Cmax [11]?
**A.** The Cmax was 2550 ng/mL.

**Q.** And the Cmax [12]?
**A.** The Cmax was 2930 ng/mL.

**Q.** What about the AUC(0-t) at 48 h [13] of the same compound?
**A.** The AUC(0-t) at 48 h was 9880 ng·h/mL.

**Q.** What about the AUC(0-t) at 48 h [14] of the same compound?
**A.** The AUC(0-t) at 48 h was 21100 ng·h/mL.

**Q.** What about the AUC(0-t) at 48 h [15] of the same compound?
**A.** Its AUC(0-t) at 48 h is 24500 ng·h/mL.

**Q.** And the AUC(0-t) at 72 h [16]?
**A.** The AUC(0-t) at 72 h was 34100 ng·h/mL.

**Q.** What about the AUC(0-inf) [17] of the same compound?
**A.** Its AUC(0-inf) is 9810 ng·h/mL.

**Q.** And the AUC(0-inf) [18]?
**A.** The AUC(0-inf) was 24900 ng·h/mL.

**Q.** What about the AUC(0-inf) [19] of the same compound?
**A.** The AUC(0-inf) was 25700 ng·h/mL.

**Q.** What about the AUC(0-inf) [20] of the same compound?
**A.** The AUC(0-inf) was 35900 ng·h/mL.

**Q.** What about the CL/F [21] of the same compound?
**A.** The CL/F was 883 mL/min.

**Q.** What about the CL/F [22] of the same compound?
**A.** Its CL/F is 817 mL/min.

**Q.** What about the CL/F [23] of the same compound?
**A.** Its CL/F is 1320 mL/min.

**Q.** And the CL/F [24]?
**A.** Its CL/F is 500 mL/min.

**Q.** What about the half-life [25] of the same compound?
**A.** Its half-life is 20.9 h.

**Q.** What about the t1/2 (Homo sapiens [26]) of the same compound?
**A.** Its t1/2 is 19.8 h.

**Q.** And the half-life [27]?
**A.** The half-life was 18.9 h.

**Q.** And the CL/F [28]?
**A.** The CL/F was 860 mL/min.

**Q.** What about the CL/F [29] of the same compound?
**A.** Its CL/F is 838 mL/min.

**Q.** What about the CL/F [30] of the same compound?
**A.** The CL/F was 1290 mL/min.

**Q.** What about the Cmax [31] of the same compound?
**A.** Its Cmax is 3120 ng/mL.

**Q.** And the CL/F [32]?
**A.** Its CL/F is 513 mL/min.

**Q.** And the Activity (Homo sapiens [33])?
**A.** The Activity was 25%.

**Q.** What about the Activity (Homo sapiens [34]) of the same compound?
**A.** The Activity was 12.5%.

**Q.** What about the Activity (Homo sapiens [35]) of the same compound?
**A.** Its Activity is 12.5%.

**Q.** And the Activity (Homo sapiens [36])?
**A.** The Activity was 12.5%.

**Q.** And the Activity (Homo sapiens [37])?
**A.** The Activity was 12.5%.

**Q.** And the Activity (Homo sapiens [38])?
**A.** The Activity was 12.5%.

**Q.** What about the Activity (Homo sapiens [39]) of the same compound?
**A.** The Activity was 12.5%.

**Q.** And the Activity (Homo sapiens [40])?
**A.** The Activity was 12.5%.

**Q.** And the Activity (Homo sapiens [41])?
**A.** Its Activity is 12.5%.
